Results: ChEMBL document CHEMBL1156663, “11-Hydroxymonocerin from the plant endophytic fungus Exserohilum rostratum” (J Nat Prod, 2008)

How the values were obtained:
Plasmodium falciparum = assay: Antimalarial activity against multidrug-resistant Plasmodium falciparum K1; format: functional, organism-based
Outline: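 In vitro microculture radioisotope assay against P. falciparum K1 (multidrug-resistant), parasites maintained in continuous culture; IC50 determined, dihydroartemisinin run as positive control.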

BT-474 = assay: Cytotoxicity against human BT474 cells at 20 ug/mL by MTT assay; format: functional, cell-based
KATO3 = assay: Cytotoxicity against human KATO3 cells at 20 ug/mL by MTT assay; format: functional, cell-based
HepG2 = assay: Cytotoxicity against human HepG2 cells at 20 ug/mL by MTT assay; format: functional, cell-based
SW-620 = assay: Cytotoxicity against human SW620 cells at 20 ug/mL by MTT assay; format: functional, cell-based
CHAGO = assay: Cytotoxicity against human CHAGO cells at 20 ug/mL by MTT assay; format: functional, cell-based

SMILES | IC50 (Plasmodium falciparum) | Activity (BT-474) | Activity (KATO3) | Activity (HepG2) | Activity (SW-620) | Activity (CHAGO)
CC[C@@H](OC(C)=O)[C@@H]1C[C@@H]2OC(=O)c3c(cc(OC)c(OC)c3OC(C)=O)[C@@H]2O1 | 9.1 µM | Not toxic | Not toxic | Not toxic | Not toxic | Not toxic
CCC[C@H]1C[C@H]2OC(=O)c3c(cc(OC)c(OC)c3O)[C@H]2O1 [MONOCERIN] | 0.68 µM | Not toxic | Not toxic | Not toxic | Not toxic | Not toxic
CC[C@@H](O)[C@@H]1C[C@@H]2OC(=O)c3c(cc(OC)c(OC)c3O)[C@@H]2O1 | 7.7 µM | Not toxic | Not toxic | Not toxic | Not toxic | Not toxic
CCC[C@@H]1C[C@@H]2OC(=O)c3c(cc(OC)c(OC)c3OC(C)=O)[C@@H]2O1 | 0.82 µM | Not toxic | Not toxic | Not toxic | Not toxic | Not toxic
